Test results reported in ChEMBL document CHEMBL1926569, “Novel (E)-1-(4-methyl-2-(alkylamino)thiazol-5-yl)-3-arylprop-2-en-1-ones as potent antimicrobial agents” (2011).

Assays:
Enterococcus faecalis [1] = test: Antibacterial activity against Enterococcus faecalis isolated from human incubated for 24 hrs followed by serial sub-cultivation for 24 hrs by microdilution; format: functional
Outline: (§1)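 MBC: after the 24 h LB broth microdilution (1.0 × 10⁴ CFU per well, 160 rpm), wells were serially sub-cultured into fresh broth plates and incubated a further 24 h. MBC is the lowest concentration with no visible growth, taken as 99.5% killing of the original inoculum. Duplicate, repeated three times.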

Pseudomonas aeruginosa [2] = test: Ratio of ampicillin MIC to compound MIC for Pseudomonas aeruginosa ATCC 27853; format: functional
Talaromyces funiculosus [3] = test: Antifungal activity against Penicillium funiculosum ATCC 36839 after 72 hrs by serial dilution technique; format: functional; conditions: ATCC 36839, 72 h
Outline: (§2)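 Modified microdilution in 96-well plates. Fungi were kept on malt agar at 4 °C. Spores were washed off in sterile 0.85% saline with 0.1% Tween 80. Compounds were dissolved at 1 mg/ml in 5% DMSO with 0.1% Tween 80 and added to malt broth with inoculum. Plates were shaken at 160 rpm for 72 h at 28 °C. Duplicate, repeated three times.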

Aspergillus fumigatus [4] = test: Ratio of ketoconazole to compound for Aspergillus fumigatus isolated from human; format: functional
Penicillium ochrochloron [5] = test: Antifungal activity against Penicillium ochrochloron ATCC 9112 after 72 hrs by serial dilution technique; format: functional; conditions: ATCC 9112, 72 h; outline: as §2
Aspergillus ochraceus [6] = test: Antifungal activity against Aspergillus ochraceus ATCC 12066 after 72 hrs by serial dilution technique; format: functional; conditions: ATCC 12066, 72 h; outline: as §2
Candida albicans [7] = test: Antifungal activity against Candida albicans isolated from human incubated for 72 hrs followed by serial sub-cultivation for 72 hrs by serial dilution technique; format: functional
Outline: (§3)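 MFC: material from 72 h malt broth microdilution wells was serially sub-cultured into fresh broth plates and incubated a further 72 h at 28 °C. Fungicidal concentration is taken from growth after sub-culture. Duplicate, repeated three times.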

Candida albicans [8] = test: Ratio of ketoconazole to compound for Candida albicans isolated from human; format: functional
Talaromyces funiculosus [9] = test: Antifungal activity against Penicillium funiculosum ATCC 36839 incubated for 72 hrs followed by serial sub-cultivation for 72 hrs by serial dilution technique; format: functional; conditions: ATCC 36839, 72 h; outline: as §3
Micrococcus flavus [10] = test: Antibacterial activity against Micrococcus flavus ATCC 10240 incubated for 24 hrs followed by serial sub-cultivation for 24 hrs by microdilution; format: functional; conditions: ATCC 10240, 24 h; outline: as §1
Aspergillus ochraceus [11] = test: Antifungal activity against Aspergillus ochraceus after 72 hrs by serial dilution technique
Pseudomonas aeruginosa [12] = test: Antibacterial activity against Pseudomonas aeruginosa ATCC 27853 after 24 hrs by microdilution method; format: functional; conditions: ATCC 27853, 24 h
Outline: (§4)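 Broth microdilution in 96-well plates. Bacterial suspensions were adjusted in sterile saline to 1.0 × 10⁵ CFU/ml, prepared daily and kept at 4 °C. Compound was added to LB broth with 1.0 × 10⁴ CFU per well and shaken at 160 rpm for 24 h at […] (so in the source). MIC is the lowest concentration with no visible growth under a binocular microscope. OD655 was also read. Duplicate, repeated three times.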

Aspergillus niger [13] = test: Ratio of bifonazole to compound for Aspergillus niger ATCC 6275; format: functional
Salmonella typhimurium [14] = test: Antibacterial activity against Salmonella Typhimurium ATCC 13311 incubated for 24 hrs followed by serial sub-cultivation for 24 hrs by microdilution; format: functional, Salmonella enterica subsp. enterica serovar Typhimurium; conditions: Salmonella enterica, ATCC 13311, 24 h; outline: as §1
Aspergillus niger [15] = test: Antifungal activity against Aspergillus niger ATCC 6275 after 72 hrs by serial dilution technique; format: functional; conditions: ATCC 6275, 72 h; outline: as §2
Salmonella typhimurium [16] = test: Antibacterial activity against Salmonella Typhimurium ATCC 13311 after 24 hrs by microdilution method; format: functional, Salmonella enterica subsp. enterica serovar Typhimurium; conditions: Salmonella enterica, ATCC 13311, 24 h; outline: as §4
Micrococcus flavus [17] = test: Antibacterial activity against Micrococcus flavus ATCC 10240 after 24 hrs by microdilution method; format: functional; conditions: ATCC 10240, 24 h; outline: as §4
Penicillium ochrochloron [18] = test: Antifungal activity against Penicillium ochrochloron ATCC 9112 incubated for 72 hrs followed by serial sub-cultivation for 72 hrs by serial dilution technique; format: functional; conditions: ATCC 9112, 72 h; outline: as §3
Aspergillus fumigatus [19] = test: Antifungal activity against Aspergillus fumigatus isolated from human incubated for 72 hrs followed by serial sub-cultivation for 72 hrs by serial dilution technique; format: functional; outline: as §3
Talaromyces funiculosus [20] = test: Ratio of bifonazole to compound for Penicillium funiculosum ATCC 36839; format: functional
Aspergillus ochraceus [21] = test: Antifungal activity against Aspergillus ochraceus ATCC 12066 incubated for 72 hrs followed by serial sub-cultivation for 72 hrs by serial dilution technique; format: functional; conditions: ATCC 12066, 72 h; outline: as §3
Aspergillus flavus [22] = test: Antifungal activity against Aspergillus flavus ATCC 9643 after 72 hrs by serial dilution technique; format: functional; conditions: ATCC 9643, 72 h; outline: as §2
Bacillus cereus [23] = test: Antibacterial activity against clinical isolate of Bacillus cereus after 24 hrs by microdilution method; format: functional; outline: as §4
Penicillium ochrochloron [24] = test: Ratio of bifonazole to compound for Penicillium ochrochloron ATCC 9112; format: functional
Trichoderma viride [25] = test: Antifungal activity against Trichoderma viride IAM 5061 after 72 hrs by serial dilution technique; format: functional; conditions: IAM 5061, 72 h; outline: as §2
Aspergillus ochraceus [26] = test: Ratio of bifonazole to compound for Aspergillus ochraceus ATCC 12066; format: functional
Escherichia coli [27] = test: Antibacterial activity against Escherichia coli ATCC 35210 incubated for 24 hrs followed by serial sub-cultivation for 24 hrs by microdilution; format: functional; conditions: ATCC 35210, 24 h; outline: as §1
Staphylococcus aureus [28] = test: Antibacterial activity against Staphylococcus aureus ATCC 6538 incubated for 24 hrs followed by serial sub-cultivation for 24 hrs by microdilution method; format: functional; conditions: ATCC 6538, 24 h; outline: as §1
Listeria monocytogenes [29] = test: Antibacterial activity against Listeria monocytogenes NCTC 7973 incubated for 24 hrs followed by serial sub-cultivation for 24 hrs by microdilution; format: functional; conditions: NCTC 7973, 24 h; outline: as §1
Candida albicans [30] = test: Ratio of bifonazole to compound for Candida albicans isolated from human; format: functional
Pseudomonas aeruginosa [31] = test: Antibacterial activity against Pseudomonas aeruginosa ATCC 27853 incubated for 24 hrs followed by serial sub-cultivation for 24 hrs by microdilution; format: functional; conditions: ATCC 27853, 24 h; outline: as §1
Aspergillus flavus [32] = test: Antifungal activity against Aspergillus flavus ATCC 9643 incubated for 72 hrs followed by serial sub-cultivation for 72 hrs by serial dilution technique; format: functional; conditions: ATCC 9643, 72 h; outline: as §3
Aspergillus ochraceus [33] = test: Ratio of ketoconazole to compound for Aspergillus ochraceus ATCC 12066; format: functional
Candida albicans [34] = test: Antifungal activity against Candida albicans isolated from human after 72 hrs by serial dilution technique; format: functional; outline: as §2
Bacillus cereus [35] = test: Antibacterial activity against clinical isolate of Bacillus cereus incubated for 24 hrs followed by serial sub-cultivation for 24 hrs by microdilution; format: functional; outline: as §1
Listeria monocytogenes [36] = test: Antibacterial activity against Listeria monocytogenes NCTC 7973 after 24 hrs by microdilution method; format: functional; conditions: NCTC 7973, 24 h; outline: as §4
Penicillium ochrochloron [37] = test: Ratio of ketoconazole to compound for Penicillium ochrochloron ATCC 9112; format: functional
Trichoderma viride [38] = test: Antifungal activity against Trichoderma viride IAM 5061 incubated for 72 hrs followed by serial sub-cultivation for 72 hrs by serial dilution technique; format: functional; conditions: IAM 5061, 72 h; outline: as §3
Trichoderma viride [39] = test: Ratio of bifonazole to compound for Trichoderma viride IAM 5061; format: functional
Staphylococcus aureus [40] = test: Antibacterial activity against Staphylococcus aureus ATCC 6538 after 24 hrs by microdilution method; format: functional; conditions: ATCC 6538, 24 h; outline: as §4
Aspergillus niger [41] = test: Antifungal activity against Aspergillus niger ATCC 6275 incubated for 72 hrs followed by serial sub-cultivation for 72 hrs by serial dilution technique; format: functional; conditions: ATCC 6275, 72 h; outline: as §3
Escherichia coli [42] = test: Antibacterial activity against Escherichia coli ATCC 35210 after 24 hrs by microdilution method; format: functional; conditions: ATCC 35210, 24 h; outline: as §4
Enterococcus faecalis [43] = test: Antibacterial activity against Enterococcus faecalis isolated from human after 24 hrs by microdilution method; format: functional; outline: as §4

CCNc1nc(C)c(C(=O)/C=C/c2cccc([N+](=O)[O-])c2)s1
78.9 µM: MIC (Pseudomonas aeruginosa [12]) | MBC (Escherichia coli [27]) | MBC (Pseudomonas aeruginosa [31])
63.1 µM: MBC (Enterococcus faecalis [1]) | MIC (Penicillium ochrochloron [5]) | MIC (Aspergillus ochraceus [6]) | MFC (Candida albicans [7]) | MFC (Talaromyces funiculosus [9]) | MIC (Aspergillus ochraceus [11]) | MBC (Salmonella typhimurium [14]) | MIC (Aspergillus niger [15]) | MIC (Micrococcus flavus [17]) | MIC (Aspergillus flavus [22]) | MBC (Bacillus cereus [35]) | MFC (Trichoderma viride [38]) | MIC (Escherichia coli [42])
31.5 µM: MIC (Talaromyces funiculosus [3]) | MIC (Candida albicans [34])
78.8 µM: MFC (Penicillium ochrochloron [18]) | MFC (Aspergillus fumigatus [19]) | MFC (Aspergillus ochraceus [21]) | MFC (Aspergillus flavus [32]) | MFC (Aspergillus niger [41])
47.3 µM: MIC (Salmonella typhimurium [16]) | MIC (Bacillus cereus [23]) | MIC (Trichoderma viride [25]) | MIC (Enterococcus faecalis [43])
10: Ratio (Pseudomonas aeruginosa [2]) | Ratio (Aspergillus fumigatus [4]) | Ratio (Candida albicans [8]) | Ratio (Aspergillus niger [13]) | Ratio (Talaromyces funiculosus [20]) | Ratio (Penicillium ochrochloron [24]) | Ratio (Aspergillus ochraceus [26]) | Ratio (Candida albicans [30]) | Ratio (Aspergillus ochraceus [33]) | Ratio (Penicillium ochrochloron [37]) | Ratio (Trichoderma viride [39])
94.6 µM: MBC (Micrococcus flavus [10]) | MBC (Staphylococcus aureus [28]) | MBC (Listeria monocytogenes [29]) | MIC (Listeria monocytogenes [36]) | MIC (Staphylococcus aureus [40])
